Laboratory results reported in ChEMBL document CHEMBL1123636 (J Med Chem, 1987).
Where a SMILES comes first, the peptide text is derived from it. Side-chain parts run from the residue outwards. The star is where a group is joined. Oxymorphamine(6α) = CN1CC[C@]23c4c5ccc(O)c4O[C@H]2[C@@H](N*)CC[C@@]3(O)[C@H]1C5

Columns and labels:
Cavia porcellus [1] = species: Cavia porcellus; test: Opioid agonist potencies was determined by electrically stimulated guinea pig ileum (GPI); assay type: functional
Cavia porcellus [2] = species: Cavia porcellus; test: Ke value for naloxone versus compound in the guinea pig ileum (GPI) in order to distinguish between mu- and delta-mediated effects; assay type: functional
Procedure, shortened: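 Electrically stimulated guinea pig ileum. Naloxone antagonism measured against each agonist and expressed as a Ke, used to tell μ- from δ- or κ-mediated effects.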

Mus musculus [3] = test: Analgesic potency (antinociceptive activity) (administered icv) at peak time of 20 min in male Swiss-Webster mice; assay type: functional
Procedure, shortened: (§1)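 Intracerebroventricular dosing in male Swiss-Webster mice. Antinociception scored by the acetic acid writhing test at the peak time of analgesia, 10 or 20 min after injection depending on compound.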

Mus musculus [4] = species: Mus musculus; test: Opioid agonist potencies was determined by mouse vas deferens (MVD); assay type: functional
Mu-type opioid receptor [5] = target: T1, Mu-type opioid receptor (Cavia porcellus, UniProt P97266); test: Binding affinity of Opioid receptor mu 1 by the displacement of mu-selective [3H]DAGO from brain membrane preparations.
Procedure, shortened: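 Competitive displacement of the μ-selective radioligand [3H]DAGO from brain membrane preparations ([…]). Affinity taken from ligand displacement.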

Mus musculus [6] = test: Analgesic potency (antinociceptive activity) (administered icv) at peak time of 10 min in male Swiss-Webster mice; assay type: functional; procedure, shortened: as §1
Mu-type opioid receptor [7] = target: T1, Mu-type opioid receptor; test: Binding affinity of Opioid receptor mu 1 mu 1 by the displacement of mu-selective [3H]DAGO from brain membrane preparations.

T1 sequence (P97266 whole entry): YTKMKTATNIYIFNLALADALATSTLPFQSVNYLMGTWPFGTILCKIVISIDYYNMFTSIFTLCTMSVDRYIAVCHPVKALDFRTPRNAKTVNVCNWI

Molecule `CC(=O)N[C@H]1CC[C@@]2(O)[C@H]3Cc4ccc(O)c5c4[C@@]2(CCN3C)[C@H]1O5` has an IC50 (Cavia porcellus [1]) of 136 nM, a Ke (Cavia porcellus [2]) of 0.88 nM and an ED50 (Mus musculus [3]) of 5.4 nM. For the same molecule, the IC50 (Mus musculus [4]) was 166 nM and the Ki (Mu-type opioid receptor [5]) was 1.81 nM.
`CC(=O)NCC(=O)NCC(=O)N[C@H]1CC[C@@]2(O)[C@H]3Cc4ccc(O)c5c4[C@@]2(CCN3C)[C@H]1O5` was tested, and the IC50 (Cavia porcellus [1]) was 82.3 nM, the Ke (Cavia porcellus [2]) was 1.55 nM and the ED50 (Mus musculus [3]) was 3.1 nM. The IC50 (Mus musculus [4]) was 78 nM and the Ki (Mu-type opioid receptor [5]) was 5.48 nM.
`CC(C)C[C@H](NC(=O)[C@H](Cc1ccccc1)NC(=O)CNC(=O)[C@H](CCC(=O)N[C@H]1CC[C@@]2(O)[C@H]3Cc4ccc(O)c5c4[C@@]2(CCN3C)[C@H]1O5)NC(=O)[C@@H](N)Cc1ccc(O)cc1)C(=O)O` (H-YE(Oxymorphamine(6α))GFL-OH) was tested, and the IC50 (Cavia porcellus [1]) was 7.5 nM, the Ke (Cavia porcellus [2]) was 1.02 nM and the ED50 (Mus musculus [3]) was 0.7 nM. For the same molecule, the IC50 (Mus musculus [4]) was 26.9 nM and the Ki (Mu-type opioid receptor [5]) was 19.1 nM.
Molecule `CC(C)C[C@H](NC(=O)[C@H](Cc1ccccc1)NC(=O)CNC(=O)[C@H](CCC(=O)NCC(=O)NCC(N)=O)NC(=O)[C@@H](N)Cc1ccc(O)cc1)C(=O)O` (H-YE([Gly-Gly-NH2])GFL-OH) has an IC50 (Cavia porcellus [1]) of 597 nM, a Ke (Cavia porcellus [2]) of 2.32 nM and an ED50 (Mus musculus [6]) of 60 nM. For the same molecule, the IC50 (Mus musculus [4]) was 61.8 nM and the Ki (Mu-type opioid receptor [5]) was 52.9 nM.
In the case of `CC(C)C[C@H](NC(=O)[C@H](Cc1ccccc1)NC(=O)CNC(=O)[C@H](CCC(=O)NCC(=O)NCC(=O)N[C@H]1CC[C@@]2(O)[C@H]3Cc4ccc(O)c5c4[C@@]2(CCN3C)[C@H]1O5)NC(=O)[C@@H](N)Cc1ccc(O)cc1)C(=O)O` (H-YE([Gly-Gly-Oxymorphamine(6α)])GFL-OH), the IC50 (Cavia porcellus [1]) is reported as 57.2 nM, the Ke (Cavia porcellus [2]) is reported as 1.32 nM and the ED50 (Mus musculus [3]) is reported as 5 nM. For the same molecule, the IC50 (Mus musculus [4]) was 47.7 nM and the Ki (Mu-type opioid receptor [5]) was 11.1 nM.
`CC(C)C[C@H](NC(=O)[C@H](Cc1ccccc1)NC(=O)CNC(=O)CNC(=O)[C@@H](N)Cc1ccc(O)cc1)C(=O)O` [ENKEPHALIN] was tested, and the Ke (Cavia porcellus [2]) was 1.53 nM.
Work on `CN1CC[C@]23c4c5ccc(O)c4O[C@H]2C(=O)CC[C@@]3(O)[C@H]1C5` [OXYMORPHONE] yielded an ED50 (Mus musculus [6]) of 24 nM.
H-YQGFL-OH showed an IC50 (Cavia porcellus [1]) of 210 nM, a Ke (Cavia porcellus [2]) of 1.63 nM and an ED50 (Mus musculus [6]) of 84 nM. The IC50 (Mus musculus [4]) was 123 nM and the Ki (Mu-type opioid receptor [7]) was 21.7 nM.
